Key:
[1] = system: epidermoid carcinoma (KB, ATCC number CCL-17); test: MTT cytotoxicity assay, KB cells; type: cell-based; details: Homo sapiens, 72 h, read-out: IC50 KB
Summary of the method: (§1)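 Log-phase cells in DMEM with 7–10% FBS and penicillin/streptomycin (37 °C, 5% CO2) seeded at 3 × 10^4 cells per mL. Exposed 3 days to test compound in DMSO at 1.00, 0.25, 0.0625 and 0.0156 μg mL−1. MTT (5 mg mL−1 stock in 0.1 M PBS, pH 7.4) added for 4 h at 37 °C; formazan dissolved in DMSO, absorbance at 540 nm. Growth inhibition calculated relative to untreated controls.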

[2] = system: hepatocellular carcinoma (HepG2, ATCC number HB-8065); test: MTT cytotoxicity assay, HepG2 cells; type: cell-based; details: Homo sapiens, HepG2, 72 h, read-out: IC50 HepG2
Summary of the method: as §1

[3] = system: breast (MCF7, HTB-22™) cancer cell line; test: MTT cytotoxicity assay, MCF7 cells; type: cell-based; details: Homo sapiens, MCF7, 72 h, read-out: IC50 MCF7
Summary of the method: as §1

[4] = system: lung (A549) cancer cell line; test: MTT cytotoxicity assay, A549 cells; type: cell-based; details: Homo sapiens, A549, 72 h, read-out: IC50 A549
Summary of the method: as §1

[5] = system: human embryonic kidney (HEK-293, ATCC number CRL-1573) cell line; test: MTT cytotoxicity assay, Hek-293 cells; type: cell-based; details: HEK293, 72 h, read-out: IC50 Hek-293
Summary of the method: as §1

SK-Lu-1 cells [6] = test: Cell cycle analysis by flow cytometry; type: cell-based, human; details: 24 h
Summary of the method: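 Log-phase SK-LU-1 cells (3 × 10^5 per 25 cm2 flask) treated 24 h with test compound at 0.08, 0.16 or 0.32 μM. Controls: DMSO 0.05%, ellipticine 1.3 μM, vincristine 0.4 and 4 μM. Cells were PBS-washed and fixed in ice-cold 70% ethanol at −20 °C for 2 h. They were then treated with RNase A (1 mg mL−1, 37 °C, 15 min), stained with PI for 30 min and analysed by flow cytometry.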

SK-Lu-1 cells [7] = test: Annexin V FITC and PI flow cytometry assay for apoptosis; type: cell-based, human; details: 24 h; for % Necrotic cells: Annexin-V/PI (Q2-1); for % Late apoptosis cells: Annexin-V/PI (Q2-2); for % Early apoptosis cells: Annexin-V/PI (Q2-4); for % Total apoptosis cells: early + late
Summary of the method: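 SK-LU-1 cells (3 × 10^5 per 25 cm2 flask; DMEM, 7–10% FBS, penicillin/streptomycin, 37 °C, 5% CO2) exposed 24 h to test compound. Controls: DMSO 0.5%, ellipticine 1.3 μM, vincristine 0.4 and 4 μM. Cells were harvested, washed in cold PBS and resuspended in annexin-binding buffer. They were stained with FITC-annexin V plus PI (100 μg mL−1 working solution) for 15 min at room temperature, then diluted and analysed by flow cytometry.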

Structure (SMILES) | IC50 [1] | IC50 [2] | IC50 [3] | IC50 [4] | IC50 [5] | further results
COc1ccc(C2C3=C(COC3=O)NC3=C2C(=O)c2ccccc2C3=O)cc1OC (stereo not shown) [5l, 11-(3,4-Dimethoxyphenyl)-4,11-dihydrobenzo[g]furo[3,4-b]quinoline-1,5,10(3H)-trione] | 520 ± 20 nM | 530 ± 20 nM | 2280 ± 70 nM | 1100 ± 20 nM | 2230 ± 80 nM | 
COc1cc(C2C3=C(COC3=O)NC3=C2C(=O)c2ccccc2C3=O)cc(OC)c1OC (stereo not shown) [5m, 11-(3,4,5-Trimethoxyphenyl)-4,11-dihydrobenzo[g]furo[3,4-b]quinoline-1,5,10(3H)-trione] | 20 ± 10 nM | 20 ± 10 nM | 120 ± 30 nM | 620 ± 20 nM | 30 ± 10 nM | 
O=C1OCC2=C1C(c1cccnc1)C1=C(N2)C(=O)c2ccccc2C1=O (stereo not shown) [5n, 11-(Pyridin-3-yl)-4,11-dihydrobenzo[g]furo[3,4-b]quinoline-1,5,10(3H)-trione] | 620 ± 10 nM | > 2500 nM | 1960 ± 40 nM | 610 ± 20 nM | 1810 ± 50 nM | 
O=C1OCC2=C1C(c1ccc(Br)cn1)C1=C(N2)C(=O)c2ccccc2C1=O (stereo not shown) [5o, 11-(5-Bromopyridin-2-yl)-4,11-dihydrobenzo[g]furo[3,4-b]quinoline-1,5,10(3H)-trione] | > 2500 nM | > 2500 nM | > 2500 nM | > 2500 nM | > 20000 nM | 
Cc1c2ccncc2c(C)c2c1[nH]c1ccccc12 [Ellipticine, reference compound] | 1150 ± 10 nM | 1510 ± 50 nM | 1820 ± 30 nM | 1600 ± 20 nM | 6180 ± 110 nM | Percentage of cell by phases, % G0/G1 (SK-Lu-1 cells [6]; SK-LU-1, 1.3 μM): 10.09%; Percentage of cell by phases, % G2/M (SK-Lu-1 cells [6]; SK-LU-1, 1.3 μM): 71.29%; Percentage of cell by phases, % S (SK-Lu-1 cells [6]; SK-LU-1, 1.3 μM): 12.52%; % Necrotic cells (SK-Lu-1 cells [7]; SK-LU-1, 1.3 μM): 3.00%; % Late apoptosis cells (SK-Lu-1 cells [7]; SK-LU-1, 1.3 μM): 25.71%; % Early apoptosis cells (SK-Lu-1 cells [7]; SK-LU-1, 1.3 μM): 28.22%; % Total apoptosis cells (SK-Lu-1 cells [7]; SK-LU-1, 1.3 μM): 53.93%
CC[C@]1(O)C[C@H]2CN(CCc3c([nH]c4ccccc34)[C@@](C(=O)OC)(c3cc4c(cc3OC)N(C=O)[C@H]3[C@@](O)(C(=O)OC)[C@H](OC(C)=O)[C@]5(CC)C=CCN6CC[C@]43[C@@H]65)C2)C1 [Vincristine, reference compound] |  |  |  |  |  | Percentage of cell by phases, % G0/G1 (SK-Lu-1 cells [6]; SK-LU-1, 0.4 μM): 52.28%; Percentage of cell by phases, % G2/M (SK-Lu-1 cells [6]; SK-LU-1, 0.4 μM): 6.72%; Percentage of cell by phases, % S (SK-Lu-1 cells [6]; SK-LU-1, 0.4 μM): 38.19%; Percentage of cell by phases, % G0/G1 (SK-Lu-1 cells [6]; SK-LU-1, 4.0 μM): 0.07%; Percentage of cell by phases, % G2/M (SK-Lu-1 cells [6]; SK-LU-1, 4.0 μM): 82.57%; Percentage of cell by phases, % S (SK-Lu-1 cells [6]; SK-LU-1, 4.0 μM): 13.93%; % Necrotic cells (SK-Lu-1 cells [7]; SK-LU-1, 0.4 μM): 4.15%; % Late apoptosis cells (SK-Lu-1 cells [7]; SK-LU-1, 0.4 μM): 3.66%; % Early apoptosis cells (SK-Lu-1 cells [7]; SK-LU-1, 0.4 μM): 15.13%; % Total apoptosis cells (SK-Lu-1 cells [7]; SK-LU-1, 0.4 μM): 18.79%; % Necrotic cells (SK-Lu-1 cells [7]; SK-LU-1, 4.0 μM): 3.62%; % Late apoptosis cells (SK-Lu-1 cells [7]; SK-LU-1, 4.0 μM): 4.71%; % Early apoptosis cells (SK-Lu-1 cells [7]; SK-LU-1, 4.0 μM): 19.93%; % Total apoptosis cells (SK-Lu-1 cells [7]; SK-LU-1, 4.0 μM): 24.64%
